SENP8 block-1 = SENP8 protease inhibitors, primary screen, biochemical, luminescence. Sentrin-specific protease 8 (Homo sapiens), Q96LD8. purified SENP8, Z-RLRGG-aminoluciferin cleavage. inhibition, % at 10 µM. 1.2% of 330,000 active. AID 2540, 2010; in the data active means inhibition above about 50%
Target sequence (Q96LD8 whole entry, looked up): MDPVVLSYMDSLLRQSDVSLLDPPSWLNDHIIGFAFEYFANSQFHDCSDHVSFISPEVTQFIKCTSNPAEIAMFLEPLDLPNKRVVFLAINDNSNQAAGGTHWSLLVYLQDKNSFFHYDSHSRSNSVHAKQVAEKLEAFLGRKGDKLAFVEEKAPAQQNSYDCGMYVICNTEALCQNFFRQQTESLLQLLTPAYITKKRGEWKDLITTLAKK
SENP6 inh = SENP6 protease inhibitors, primary screen, biochemical, luminescence, uHTS; Sentrin-specific protease 6 (Homo sapiens), Q9GZR1; Recombinant SENP6 catalytic domain, aminoluciferin luminescence; inhibition, % at 10 µM; 1.8% of 330,000 active; AID 2599, 2010;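 active means inhibition above about 50% at the single tested dose, limit read from the data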;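 further: plate controls were DMSO wells with enzyme for no effect and DMSO wells lacking enzyme for full effect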
Target sequence (Q9GZR1 628-1112 limits assumed): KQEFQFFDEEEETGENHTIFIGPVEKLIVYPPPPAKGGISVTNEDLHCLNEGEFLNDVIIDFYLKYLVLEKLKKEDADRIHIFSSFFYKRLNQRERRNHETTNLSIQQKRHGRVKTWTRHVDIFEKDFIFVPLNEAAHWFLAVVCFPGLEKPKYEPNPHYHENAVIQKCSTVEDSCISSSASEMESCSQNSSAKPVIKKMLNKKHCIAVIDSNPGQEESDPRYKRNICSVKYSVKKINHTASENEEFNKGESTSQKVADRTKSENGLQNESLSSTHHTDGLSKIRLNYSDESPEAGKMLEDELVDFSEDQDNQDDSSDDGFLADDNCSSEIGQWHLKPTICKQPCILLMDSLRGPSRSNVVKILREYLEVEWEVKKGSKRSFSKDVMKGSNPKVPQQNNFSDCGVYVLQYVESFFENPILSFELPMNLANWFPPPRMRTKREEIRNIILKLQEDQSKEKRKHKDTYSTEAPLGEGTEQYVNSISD
SENP7 inh = SENP7 protease inhibitors, primary screen, biochemical, luminescence, uHTS; Sentrin-specific protease 7 (Homo sapiens), Q9BQF6; recombinant SENP7, Z-RLRGG-aminoluciferin luminescence, 40 min; inhibition, % at 5 µM; 1.5% of 330,000 active; AID 434973, 2010;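 active means inhibition above about 50% at the single test dose, limit read from the data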;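 further: plate controls were DMSO with enzyme for no effect and no enzyme buffer wells for full effect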
SENP8 block-2 = human SENP8 protease inhibitors, primary screen, biochemical, fluorescence, Nedd8 protein substrate, uHTS | inhibition, % at 20 µM | 0.64% of 360,000 active | recombinant SENP8 | Sentrin-specific protease 8 (Homo sapiens), Q96LD8; in the data active means inhibition mostly above about 40%, no sharp cut-off; inactive means mostly below about 27%
SENP1 FRET inh = human SENP1 catalytic domain inhibitors, primary screen, biochemical, FRET, uHTS; Sentrin-specific protease 1 (Homo sapiens), Q9P0U3; inhibition, % at 10 µM; recombinant SENP1 catalytic domain, CyPet-SUMO1-YPet FRET cleavage; 0.21% of 360,000 active;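 active means inhibition at least 30% at 10 µM, raw YFP signal under a set limit, fluorescence ratio 0.5 to 1.5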;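 further: 0% = enzyme with DMSO and 100% = no enzyme wells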
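Assay system: hSENP1 catalytic domain, recombinant. Amount: SENP1 enzyme, 20 pM final. Schedule: 50 min reaction, RT, dark. Technique: FRET, CFP and YFP emission. Control set: no-enzyme wells low, DMSO-plus-enzyme wells high control.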
SENP8 conf = SENP8 protease inhibitors, retest, confirmation, biochemical, luminescence, single concentration | shares compounds with SENP7 inh | AID 488912, 2010 | 40% of 6,200 active | inhibition, % at 12.5 µM | Recombinant SENP8, Z-RLRGG-aminoluciferin luminescence, 60 min;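 active means mean inhibition across replicates above about 50%, limit read from the data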
SENP6 confirm = SENP6 protease inhibitors, confirmation, biochemical, luminescence, single concentration | 58% of 6,200 active | recombinant SENP6, Z-RLRGG-aminoluciferin luminescence | shares compounds with SENP7 inh | inhibition, % at 12.5 µM
SENP7 conf = SENP7 protease inhibitors, retest, confirmation, biochemical, luminescence, single concentration. shares compounds with SENP7 inh. recombinant SENP7, Z-RLRGG-aminoluciferin luminescence, 40 min. 69% of 6,200 active. inhibition, % at 12.5 µM
Casp3 select = caspase-3 protease inhibitors, confirmation, selectivity assay for SENP inhibitor project, biochemical, single concentration | shares compounds with SENP7 inh | purified caspase-3, Z-DEVD-aminoluciferin luminescence, 60 min | inhibition, % at 12.5 µM | 60% of 6,200 active;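 active means mean inhibition above about 50%, limit read from the data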;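 further: plate controls were enzyme with DMSO for no effect and wells without caspase-3 for full effect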
Luc interf = luminescence interference (SENP counter-screen). shares compounds with SENP7 inh. Pre-incubated SENP8/Z-RLRGG-aminoluciferin, luciferase luminescence interference. inhibition, % at 12.5 µM. 39% of 6,200 active. AID 488919;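 active means mean inhibition above about 50% when retested at one dose, limit read from the data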;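 further: plate controls were DMSO wells with completed reaction for no effect and substrate without enzyme for full effect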
The depositor's hits bear a star; x = not tested or not shown. Hits are enriched below; roughly 2.5% of the tested compounds scored in any of these assays.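 How the source made its calls, unless noted: active means mean inhibition above about 50% in the one-dose retest (limit read from the data); inactive means the rest.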

SMILES	SENP8 block-1	SENP6 inh	SENP7 inh	SENP8 block-2	SENP1 FRET inh	SENP8 conf	SENP6 confirm	SENP7 conf	Casp3 select	Luc interf
c1csc(-c2cnc3ccccc3n2)c1	30.6	67.4*	58.9*	-281.5	-22.9	12.1	54.3*	83.3*	58.5*	11.2
Cc1ccccc1-c1noc(-c2ccc(O)cc2)n1	98.8*	98.2*	101.1*	17.0	3.5	98.9*	99.5*	102.4*	98.2*	97.3*
O=C(CNc1cccc2ccccc12)N/N=C/C=C/c1ccco1	60.5*	82.3*	32.3	-85.7	2.8	1.4	5.5	13.2	4.4	2.7
Cc1cc(C(=O)NC(=S)Nc2cccc(NC(=O)C(C)C)c2)ccc1[N+](=O)[O-]	56.0*	71.1*	77.2*	16.3	1.1	24.0	60.8*	95.4*	77.5*	51.3*
O=c1[nH]c(N/N=C/c2ccccc2)nc2ccccc12	-7.2	29.1	7.8	-312.7	-29.1	x	x	x	x	x
COc1ccc(N2CCN(c3ccc(C(=O)O)cc3[N+](=O)[O-])CC2)cc1	-6.7	-0.2	2.1	10.6	-2.7	x	x	x	x	x
C/C(=N\NC(=O)c1ccccc1O)C1C(=O)c2ccccc2C1=O	92.5*	94.1*	87.1*	36.1	9.6	97.9*	98.5*	101.5*	89.3*	74.1*
COc1ccc(-c2nc(-c3ccc(Br)cc3)no2)c(OC)c1	-4.5	-6.5	47.6	4.2	-1.9	x	x	x	x	x
Cc1cccc(NC(=S)Nc2ccccn2)c1	-1.7	-4.5	8.6	1.8	-1.9	x	x	x	x	x
O=C1N/C(=C\c2ccc(O)cc2)C(=O)c2ccccc21	93.8*	96.0*	85.0*	25.0	15.4	93.2*	97.0*	97.0*	84.4*	39.6
c1ccc(CCNCc2ccco2)nc1	x	x	x	-16.8	-19.2	x	x	x	x	x
NNC(=O)C(Cc1c[nH]c2ccccc12)NC(=O)c1ccccc1 (stereo not given)	-5.5	-15.8	13.6	10.4	1.7	x	x	x	x	x
O=C(O/N=C1/CCSc2ccccc21)c1ccc(F)cc1	49.8	42.1	86.9*	3.1	3.0	73.2*	91.6*	88.9*	78.6*	39.4
COc1cccc(-n2cc(-c3ccc(F)cc3)[nH]c2=S)c1	10.5	66.7*	77.1*	12.0	0.4	22.5	19.6	6.6	3.3	5.0
O=C(Nc1cccc(S(=O)(=O)N2CCCCC2)c1)c1cc(=O)[nH]c2ccccc12	-19.4	-15.1	-0.6	-153.9	-3.0	x	x	x	x	x
COC(=O)c1ccc(/C=C/c2ccc3cccc(OC(C)=O)c3n2)cc1	87.0*	94.8*	90.6*	-397.1	-2.3	78.7*	89.9*	98.1*	85.6*	6.6
Cc1cccc(N=Cc2c(O)cc(C)oc2=O)c1	-4.8	-11.9	-3.7	-7.4	7.6	x	x	x	x	x
CCCc1cc(C(=O)Nc2cccnc2Cl)no1	-9.5	-22.4	-0.2	16.4	0.5	x	x	x	x	x
Cn1c(CNc2ccccc2O)nc2ccccc21	-6.7	9.8	28.5	13.4	1.6	x	x	x	x	x
Cc1ccccc1-c1nn(-c2ccc(F)cc2F)cc1CNCCCN(C)C	6.8	13.7	-3.7	-12.9	-1.0	x	x	x	x	x
CN(Cc1ccc(Cl)c(Cl)c1)C(C(=O)NCc1ccccc1)c1ccc(C(F)(F)F)cc1 (stereo not given)	x	x	x	-90.6	-33.8	x	x	x	x	x
O=C(COc1ccccc1Cl)Nc1ccc(Cl)cn1	37.9	73.6*	47.7	4.2	2.0	23.5	60.8*	86.1*	59.7*	6.4
O=C(NCc1ccc(F)cc1F)[C@@H]1CCCN1C(=O)[C@@H]1CCCN1C(=O)c1ccccc1	x	x	x	18.5	3.6	x	x	x	x	x
C/C(CCc1ccco1)=N\NC(=O)CNc1cccc2ccccc12	-3.7	4.0	-0.9	-411.6	-5.6	x	x	x	x	x
Cc1cccc2cc(C(c3nnnn3Cc3ccc4c(c3)OCO4)N3CCCC3)c(=O)[nH]c12 (stereo not given)	-6.5	1.8	6.6	-44.8	-8.8	x	x	x	x	x
SMILES	SENP8 block-1	SENP6 inh	SENP7 inh	SENP8 block-2	SENP1 FRET inh	SENP8 conf	SENP6 confirm	SENP7 conf	Casp3 select	Luc interf
Cc1occc1C(=O)Nc1ccc(S(N)(=O)=O)cc1	-9.1	6.4	4.4	6.4	-1.1	x	x	x	x	x
COc1ccc(OC)c(NC(=O)C(=O)N/N=C(\C)CC(=O)Nc2ccc(Cl)cn2)c1	-3.8	12.7	2.7	-15.7	-44.5	x	x	x	x	x
Cn1c(CNc2ccccc2)nc2ccccc21	-16.5	17.7	-1.6	-4.0	-2.9	x	x	x	x	x
CC(C)COc1cccc(C(=O)NC(=S)NCc2cccnc2)c1	-9.8	-28.1	4.4	21.2	1.7	x	x	x	x	x
CN(C)CCCOc1nc2c(c(=O)n(C)c(=O)n2C)n1C	-11.6	-17.6	-7.4	6.9	2.6	x	x	x	x	x
CN(C)/C=C/C(=O)c1ccc(Oc2ncccn2)cc1	-9.4	-6.7	-5.6	1.3	-4.2	x	x	x	x	x
CCCC1CCC(c2ccc(OCC)cc2)=CC1=O (stereo not given)	42.2	64.7*	28.5	6.0	1.9	19.5	24.1	71.4*	33.8	39.2
Nc1ccc2nc(-c3ccccc3)cnc2c1	52.5*	67.1*	42.4	-369.1	-39.5	41.1	67.6*	88.0*	73.8*	71.0*
COC(=O)c1ccccc1Oc1cc(C(F)(F)F)nc(-c2ccccn2)n1	-5.2	-8.5	-5.4	22.2	4.2	x	x	x	x	x
O=C(O)c1cc(-c2ccc(O)cc2)nc2ccccc12	3.2	8.9	-0.9	x	x	x	x	x	x	x
Clc1ccc2oc(-c3ccccc3)nc2c1	63.3*	-43.3	82.9*	8.2	1.7	10.4	54.9*	91.3*	26.3	1.5
COc1ccc2nc(NC(=S)N(C)C)sc2c1	66.5*	80.7*	76.3*	18.5	1.7	79.9*	78.7*	94.3*	68.9*	78.6*
Nc1ccc2oc(-c3cccc4ccccc34)nc2c1	14.0	26.9	3.4	-483.7	8.4	x	x	x	x	x
